Reference: ChEMBL document CHEMBL1152997, “Prevalence of and molecular basis for tuberculosis drug resistance in the Republic of Georgia: validation of a QIAplex system for detection of drug resistance-related mutations” (2008)

Assays:
Format in all cases: functional
[1] = system: Mycobacterium tuberculosis; test: Antimycobacterial activity against Mycobacterium tuberculosis clinical isolates from tuberculosis patient assessed as percent resistant isolates at 2 ug/ml by absolute-concentration method
How it was run: (§1)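 Consecutive clinical M. tuberculosis isolates (196), Tbilisi, Jan–Mar 2006, primary culture on Lowenstein-Jensen medium. Suspension adjusted to 1 McFarland in sterile saline. 0.2 ml was plated onto drug-containing solid medium: a 10-fold dilution series for the 2, 4 and 40 µg/ml media, and a 100-fold dilution for the 0.2 µg/ml medium. Incubation at 37°C, 5–10% CO2, 28 days.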

[2] = system: Mycobacterium tuberculosis; test: Antimycobacterial activity against Mycobacterium tuberculosis clinical isolates from tuberculosis patient assessed as percent resistant isolates at 0.2 ug/ml by absolute-concentration method; how it was run: as §1
[3] = system: Mycobacterium tuberculosis; test: Antimycobacterial activity against Mycobacterium tuberculosis clinical isolates from tuberculosis patient assessed as percent resistant isolates at 40 ug/ml by absolute-concentration method; how it was run: as §1
[4] = system: Mycobacterium tuberculosis; test: Antimycobacterial activity against Mycobacterium tuberculosis clinical isolates from tuberculosis patient assessed as percent resistant isolates at 4 ug/ml by absolute-concentration method; how it was run: as §1

`CC[C@@H](CO)NCCN[C@@H](CC)CO` [ETHAMBUTOL] gave an Activity [1] of 2.6%.
`NNC(=O)c1ccncc1` [ISONIAZID] showed an Activity [2] of 20.9%.
For `CO[C@H]1/C=C/O[C@@]2(C)Oc3c(C)c(O)c4c(O)c(c(/C=N/N5CCN(C)CC5)c(O)c4c3C2=O)NC(=O)/C(C)=C\C=C\[C@H](C)[C@H](O)[C@@H](C)[C@@H](O)[C@@H](C)[C@H](OC(C)=O)[C@@H]1C` [RIFAMPIN], the Activity [3] was 9.2%.
`CN[C@@H]1[C@H](O[C@H]2[C@H](O[C@H]3[C@H](O)[C@@H](O)[C@H](N=C(N)N)[C@@H](O)[C@@H]3N=C(N)N)O[C@@H](C)[C@]2(O)C=O)O[C@@H](CO)[C@H](O)[C@H]1O` [STREPTOMYCIN] gave an Activity [4] of 25%.
